The target in assay [1] is T1, Adrenergic receptor alpha-2 (Rattus norvegicus, UniProt P22086+P19328+P22909).
T1 sequence (P22086 whole entry): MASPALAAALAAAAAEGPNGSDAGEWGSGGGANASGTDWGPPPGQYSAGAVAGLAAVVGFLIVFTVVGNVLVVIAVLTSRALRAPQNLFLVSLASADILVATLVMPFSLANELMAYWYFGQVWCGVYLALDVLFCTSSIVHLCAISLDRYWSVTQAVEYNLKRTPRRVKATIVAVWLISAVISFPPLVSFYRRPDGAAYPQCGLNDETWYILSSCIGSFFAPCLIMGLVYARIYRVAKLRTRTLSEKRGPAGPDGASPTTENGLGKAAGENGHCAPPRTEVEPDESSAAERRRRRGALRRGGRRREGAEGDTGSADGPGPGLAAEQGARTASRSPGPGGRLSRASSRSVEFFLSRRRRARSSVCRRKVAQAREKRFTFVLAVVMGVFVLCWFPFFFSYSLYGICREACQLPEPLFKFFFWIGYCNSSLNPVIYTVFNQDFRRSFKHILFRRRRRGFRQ
T1 sequence (P19328 whole entry): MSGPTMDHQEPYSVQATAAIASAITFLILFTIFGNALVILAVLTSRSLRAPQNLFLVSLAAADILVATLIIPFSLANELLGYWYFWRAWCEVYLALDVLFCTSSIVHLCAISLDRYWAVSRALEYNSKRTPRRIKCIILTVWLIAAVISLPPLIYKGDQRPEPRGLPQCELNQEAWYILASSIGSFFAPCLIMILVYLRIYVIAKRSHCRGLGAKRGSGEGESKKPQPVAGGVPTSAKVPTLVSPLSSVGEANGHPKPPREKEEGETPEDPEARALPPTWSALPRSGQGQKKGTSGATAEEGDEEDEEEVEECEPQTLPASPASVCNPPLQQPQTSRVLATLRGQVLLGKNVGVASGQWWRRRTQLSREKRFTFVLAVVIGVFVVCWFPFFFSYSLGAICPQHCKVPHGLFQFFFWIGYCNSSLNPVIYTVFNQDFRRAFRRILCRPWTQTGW
T1 sequence (P22909 whole entry): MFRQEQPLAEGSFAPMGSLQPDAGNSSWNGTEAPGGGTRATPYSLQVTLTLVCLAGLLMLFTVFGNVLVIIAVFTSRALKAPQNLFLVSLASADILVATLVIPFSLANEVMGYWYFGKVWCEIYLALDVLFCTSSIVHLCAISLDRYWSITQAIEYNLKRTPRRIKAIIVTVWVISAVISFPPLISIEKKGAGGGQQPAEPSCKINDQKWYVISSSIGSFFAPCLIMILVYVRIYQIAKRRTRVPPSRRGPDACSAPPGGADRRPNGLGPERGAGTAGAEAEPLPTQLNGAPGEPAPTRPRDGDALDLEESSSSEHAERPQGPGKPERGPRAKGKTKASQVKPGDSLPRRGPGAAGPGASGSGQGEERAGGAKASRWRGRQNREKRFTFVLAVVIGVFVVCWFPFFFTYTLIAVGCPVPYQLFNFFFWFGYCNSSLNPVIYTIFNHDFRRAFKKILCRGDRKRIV
Kind of assay: Antagonist activity at alpha-2 adrenoreceptor in Sprague-Dawley rat prostatic vas deferens assessed as reversal of clonidine-inhibited twitch responses of field-stimulated prostatic portion of vas deferens after 30 mins by Schild plot analysis. The format is tissue-based. In a few lines:
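Prostatic vas deferens in bath with propranolol 1 μM and desipramine 0.01 μM throughout. A cumulative clonidine control curve was run, then a second curve after 30 min antagonist equilibration. pA₂ from Schild plot of log(DR−1) vs log[antagonist], at least three antagonist concentrations, 3−5 repeats each.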

For assay [2], the target named is T2, Alpha-1B adrenergic receptor (Homo sapiens, UniProt P35368).
T2 sequence (P35368 whole entry): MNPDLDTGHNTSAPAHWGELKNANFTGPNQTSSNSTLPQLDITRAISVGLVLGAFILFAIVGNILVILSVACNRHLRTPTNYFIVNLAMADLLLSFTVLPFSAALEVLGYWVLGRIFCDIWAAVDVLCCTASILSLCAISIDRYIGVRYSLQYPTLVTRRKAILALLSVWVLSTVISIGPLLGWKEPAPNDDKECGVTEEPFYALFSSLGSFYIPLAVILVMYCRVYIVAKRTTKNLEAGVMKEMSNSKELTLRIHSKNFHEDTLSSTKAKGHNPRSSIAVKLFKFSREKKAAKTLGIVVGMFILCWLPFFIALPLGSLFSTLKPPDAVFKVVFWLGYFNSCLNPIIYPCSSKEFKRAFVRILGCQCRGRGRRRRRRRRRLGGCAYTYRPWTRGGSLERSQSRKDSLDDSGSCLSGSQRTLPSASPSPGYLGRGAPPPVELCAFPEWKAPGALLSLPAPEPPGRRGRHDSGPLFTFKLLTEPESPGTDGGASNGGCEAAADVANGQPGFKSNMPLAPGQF
Kind of assay: Displacement of [3H]prazosin from human alpha-1B adrenoreceptor expressed in CHO cells after 30 mins. The class given is cell-based. The gist of the method: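 Membranes from CHO cells expressing each α₁-AR subtype, incubated 30 min at 25 °C in 50 mM Tris HCl pH 7.7 with 10 μM pargyline and 0.1% ascorbic acid, plus 0.5 nM [³H]prazosin and varying test compound concentrations. Nonspecific binding was defined with 1 μM prazosin.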
Background: In a radioligand displacement assay an active substance lowers the binding of a labelled ligand.

The target of assay [3] is T3, Alpha-1D adrenergic receptor (Rattus norvegicus, UniProt P23944).
T3 sequence (P23944 whole entry): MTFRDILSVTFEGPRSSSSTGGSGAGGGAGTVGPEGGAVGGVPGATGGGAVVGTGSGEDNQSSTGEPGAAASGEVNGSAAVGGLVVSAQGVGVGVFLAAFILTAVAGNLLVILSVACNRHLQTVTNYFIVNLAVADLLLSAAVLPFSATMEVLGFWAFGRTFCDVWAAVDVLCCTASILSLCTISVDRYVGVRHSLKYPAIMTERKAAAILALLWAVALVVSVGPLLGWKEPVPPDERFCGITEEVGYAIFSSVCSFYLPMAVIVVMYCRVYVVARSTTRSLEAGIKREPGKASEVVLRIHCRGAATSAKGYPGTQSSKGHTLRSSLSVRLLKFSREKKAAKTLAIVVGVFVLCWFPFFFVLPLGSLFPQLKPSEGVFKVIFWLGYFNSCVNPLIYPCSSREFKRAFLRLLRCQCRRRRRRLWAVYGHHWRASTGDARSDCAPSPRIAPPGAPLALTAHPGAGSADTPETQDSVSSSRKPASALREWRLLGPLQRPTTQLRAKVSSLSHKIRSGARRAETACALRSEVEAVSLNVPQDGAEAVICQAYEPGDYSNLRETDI
Briefly: Antagonist activity at alpha-1D adrenoreceptor in Sprague-Dawley rat thoracic aorta assessed as inhibition of noradrenaline-induced tissue contraction after 30 mins by Schild plot analysis. To be noted: read-out: pA2 (converted). The gist of the method: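 Endothelium-denuded helicoid aortic strips, about 1.5 cm, with denudation confirmed by absent acetylcholine relaxation. Strips were equilibrated ≥1 h at 1 g tension and cumulative (−)-noradrenaline curves recorded, the first two discarded and the third taken as control; a fourth followed 30 min antagonist equilibration. pA₂ from Schild plot, 3−5 repeats per concentration.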

As usually defined, the pA2 is a measure of antagonist potency on a negative log scale. One may read the Ki as the dissociation constant of the complex between target and ligand, obtained from inhibition or displacement. Lower therefore signals higher affinity. In the case of `COc1ccc2ccoc2c1OCCNC[C@H]1COc2ccccc2O1.Cl`, the pA2 in assay [1] is recorded as 6.55. The compound further had a Ki in assay [2] of 28.8 nM. The Kb in assay [3] is 0.977 nM.

Consider `COc1ccc2cc[nH]c2c1OCCNC[C@H]1COc2ccccc2O1`, for which, in assay [1], the pA2 amounted to 6.09. Further, in assay [2], the affinity, expressed as Ki, was 490 nM. Besides, the Kb in assay [3] was 3.02 nM.

As for `COc1ccc2c(c1OCCNC[C@H]1COc3ccccc3O1)NCC2.Cl.Cl`, the pA2 in assay [1] was 6.05. The compound further gave a Ki in assay [2] of 35.5 nM. The Kb in assay [3] is 2.4 nM.

For the compound `COc1ccc2c(c1OCCNC[C@H]1COc3ccccc3O1)OCC2.Cl`, in assay [1], the pA2 was 6.63. For the same compound, in assay [2], the Ki was 21.9 nM. In addition, in assay [3], the Kb was 0.263 nM.

These data come from ChEMBL document CHEMBL2417545, “6-methoxy-7-benzofuranoxy and 6-methoxy-7-indolyloxy analogues of 2-[2-(2,6-Dimethoxyphenoxy)ethyl]aminomethyl-1,4-benzodioxane (WB4101):1 discovery of a potent and selective α1D-adrenoceptor antagonist” (J Med Chem, 2013).
